ChEMBL document CHEMBL1156669, “Aldehyde dehydrogenase inhibitors: alpha,beta-acetylenic N-substituted aminothiolesters are reversible growth inhibitors of normal epithelial but irreversible apoptogens for cancer epithelial cells from human prostate in culture” (Eur J Med Chem, 2008)
Activity calls are given as the source filed them. The calls are words filed in the database; no cut-off is given here.

Key:
DU-145 [1] = test: Growth inhibition of human DU145 cells administered after 3 days; type: functional, cell-based; conditions: DU-145, 72 h
How it was run: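 DU145 in RPMI 1640 with 10% FCS; 1 × 10⁵ cells per well in 24-well plates, compound added 4 h after seeding. After 3 days the adherent sheet was washed twice with PBS and harvested in 0.14 M NaOH, and protein content measured. IC50 is the mean of three experiments.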

[2] = Growth inhibition of HPEN cells administered after 3 days; type: cell-based; conditions: Homo sapiens, 72 h
How it was run: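 HPENC in PrEGM with supplement and 10% FCS; 1 × 10⁵ cells per well in 24-well plates, compound added 4 h after seeding once adhered. After 3 days, growth read as protein content. IC50 is the mean of three experiments.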

[3] = target: Aldehyde dehydrogenase 1 (Saccharomyces cerevisiae); test: Inhibition of ALDH1
BaF3 = test: Induction of apoptosis in mouse BAF3 cells overexpressing bcl2; type: functional, cell-based
[4] = Growth inhibition of human androgen-resistant ME cells after 3 days; type: functional; conditions: 72 h
How it was run: (§1)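 MOP (androgen-sensitive, LNCaP grown long-term in steroid-deprived medium) and ME (from regrown MOP xenografts under androgen) in RPMI 1640 with 5% charcoal-treated FCS. Seeded 1 × 10⁵ cells per well in 24-well plates, compound added at 4 h, cell count by Coulter counter after 3 days. IC50 is the mean of three experiments.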

DU-145 [5] = test: Decrease in redox potential in human DU145 cells at 10 uM after 3 days by flow cytometry; type: functional, cell-based
[6] = Reversal of growth inhibition in HPEN cells assessed as increase in cell number at 10 uM after 8 days; type: cell-based; conditions: human, 192 h
How it was run: (§2)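 Cells seeded in six wells and treated from 4 h after seeding. Two wells were left in the original drug-containing medium for a further 5 days. Growth measured on day 8 as protein content of adherent cells and expressed as the day 8/day 3 ratio. EtOH vehicle controls were handled identically. Two experiments in duplicate.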

[7] = Growth inhibition of HPEN cells at 10 uM after 3 days; type: cell-based; conditions: human
How it was run: (§3)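 Cells seeded at 1 × 10⁵ per well in 24-well plates; compound added 4 h post-seeding and left for 3 days. Growth inhibition measured as protein content relative to control. HPENC values are means of three experiments in duplicate; DU145 values are means of five experiments in duplicate.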

[8] = Growth inhibition of human androgen-sensitive MOP cells after 3 days; type: functional; conditions: 72 h; how it was run: as §1
DU-145 [9] = test: Reversal of growth inhibition in human DU145 cells assessed as increase in cell number at 10 uM after 8 days; type: functional; how it was run: as §2
RH7777 = test: Growth inhibition of RH7777 cells; type: functional, cell-based; conditions: Rattus norvegicus
[10] = Growth inhibition of rat JM2 cells; type: functional, cell-based
DU-145 [11] = test: Increase in superoxide anion level in human DU145 cells at 10 uM after 3 days by flow cytometry; type: functional, cell-based
[12] = target: T1, Aldehyde dehydrogenase, dimeric NADP-preferring (Homo sapiens) (UniProt P30838); test: Inhibition of ALDH3 in human DU145 cells at 7.5 uM after 3 days; type: cell-based; conditions: DU-145
T1 sequence (whole entry): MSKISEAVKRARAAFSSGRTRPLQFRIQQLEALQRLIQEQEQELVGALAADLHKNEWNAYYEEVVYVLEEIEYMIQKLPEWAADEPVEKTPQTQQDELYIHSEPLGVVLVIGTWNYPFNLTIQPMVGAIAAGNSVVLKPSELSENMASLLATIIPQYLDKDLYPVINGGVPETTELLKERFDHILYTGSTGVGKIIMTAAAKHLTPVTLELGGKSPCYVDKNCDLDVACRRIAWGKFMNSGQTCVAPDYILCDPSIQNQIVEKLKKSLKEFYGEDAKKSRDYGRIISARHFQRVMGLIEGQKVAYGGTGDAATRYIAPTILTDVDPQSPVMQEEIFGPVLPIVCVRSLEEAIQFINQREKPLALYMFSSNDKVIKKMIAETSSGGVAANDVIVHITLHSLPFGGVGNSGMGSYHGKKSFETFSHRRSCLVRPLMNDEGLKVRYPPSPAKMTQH
How it was run: (§4)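 DU145 treated for 3 days, trypsinised, washed in PBS and lysed in 60 mM sodium phosphate pH 7 with 1% Triton X-100 and 1 mM EDTA, 30 min at 4 °C; lysate spun at 48,000g for 30 min. ALDH1: supernatant in phosphate pH 8.5, 1 mM EDTA, 100 mM KCl, 2.35 mM NAD, propanal substrate. ALDH3: 5 mM benzaldehyde, 2.5 mM NADP, 1 mM pyrazole. Two experiments in duplicate.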

[13] = Reversal of growth inhibition in HPEN cells assessed as increase in cell number at 10 uM on day 3 replaced with fresh medium without drug and measured after 8 days; type: cell-based; conditions: human, 192 h
How it was run: (§5)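 Cells were treated for 3 days. The medium was then aspirated, the sheet washed with PBS and fresh drug-free medium added, followed by 5 more days of culture. Growth measured on day 8 as adherent-cell protein and expressed relative to the day-3 protein content of parallel wells. Two experiments in duplicate.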

DU-145 [14] = test: Growth inhibition of human DU145 cells at 5 uM after 3 days; type: functional; conditions: DU-145, 72 h; how it was run: as §3
[15] = Growth inhibition of HPEN cells at 5 uM after 3 days; type: cell-based; conditions: human; how it was run: as §3
[16] = target: T2, Aldehyde dehydrogenase 1A1 (Homo sapiens) (UniProt P00352); test: Inhibition of ALDH1 in human DU145 cells at 5 uM after 3 days; type: cell-based; conditions: DU-145; how it was run: as §4
T2 sequence (whole entry): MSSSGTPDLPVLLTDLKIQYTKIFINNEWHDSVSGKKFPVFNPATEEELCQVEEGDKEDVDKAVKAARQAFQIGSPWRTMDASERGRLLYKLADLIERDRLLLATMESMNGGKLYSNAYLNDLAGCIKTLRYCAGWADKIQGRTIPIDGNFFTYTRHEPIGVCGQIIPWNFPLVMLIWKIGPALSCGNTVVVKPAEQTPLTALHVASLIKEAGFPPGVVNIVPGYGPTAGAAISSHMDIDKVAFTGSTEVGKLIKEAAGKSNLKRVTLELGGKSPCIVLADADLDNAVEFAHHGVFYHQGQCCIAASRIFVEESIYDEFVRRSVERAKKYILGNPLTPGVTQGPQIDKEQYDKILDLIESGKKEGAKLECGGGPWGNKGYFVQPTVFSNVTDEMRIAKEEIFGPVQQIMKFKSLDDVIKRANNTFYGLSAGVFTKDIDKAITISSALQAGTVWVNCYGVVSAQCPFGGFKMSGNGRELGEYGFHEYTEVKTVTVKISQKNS

[17] = target: T2, Aldehyde dehydrogenase 1A1 (Homo sapiens); test: Inhibition of ALDH1 in human DU145 cells at 2.5 uM after 3 days; type: cell-based; conditions: DU-145; how it was run: as §4
MRC5 = test: Growth inhibition of human MRC5 cells; type: cell-based
DU-145 [18] = test: Reversal of growth inhibition in human DU145 cells assessed as increase in cell number at 10 uM on day 3 replaced with fresh medium without drug and measured after 8 days; type: functional; how it was run: as §5
[19] = target: T1, Aldehyde dehydrogenase, dimeric NADP-preferring (Homo sapiens); test: Inhibition of ALDH3 in human DU145 cells at 5 uM after 3 days; type: cell-based; conditions: DU-145; how it was run: as §4
[20] = Growth inhibition of HPEN cells at 2 uM after 3 days; type: cell-based; conditions: human; how it was run: as §3
DU-145 [21] = test: Growth inhibition of human DU145 cells at 10 uM after 3 days; type: functional; conditions: DU-145, 72 h; how it was run: as §3
DU-145 [22] = test: Growth inhibition of human DU145 cells at 2 uM after 3 days; type: functional; conditions: DU-145, 72 h; how it was run: as §3
DU-145 [23] = test: Induction of apoptosis in human DU145 cells assessed as apoptotic cells in flow cytometry region H3 at 10 uM after 3 days by flow cytometry
[24] = target: T1, Aldehyde dehydrogenase, dimeric NADP-preferring (Homo sapiens); test: Inhibition of ALDH3 in human DU145 cells at 2.5 uM after 3 days; type: cell-based; conditions: DU-145; how it was run: as §4
[25] = target: T2, Aldehyde dehydrogenase 1A1 (Homo sapiens); test: Inhibition of ALDH1 in human DU145 cells at 7.5 uM after 3 days; type: cell-based; conditions: DU-145; how it was run: as §4
DU-145 [26] = test: Induction of apoptosis in human DU145 cells assessed as apoptotic cells in flow cytometry region H1 at 10 uM after 3 days by flow cytometry

CCCN(CCC)C(C)(C)C#CC(=O)SC
IC50 (DU-145 [1]): 12.6 µM

CSC(=O)C#CC(C)(C)N1Cc2ccccc2C1
IC50 (DU-145 [1]): 6.2 µM

CSC(=O)C#CC(C)(C)N(C)Cc1ccccc1
IC50 (DU-145 [1]): 1.4 µM | IC50 [2]: 1.9 µM

CSC(=O)C#CC(C)(C)N(C)c1ccccc1
IC50 (DU-145 [1]): 12.5 µM

CSC(=O)C#CC(C)(C)N(C)CCc1ccccc1
IC50 (DU-145 [1]): 6 µM

CSC(=O)C#CC(C)(C)N
Ki [3]: 280 µM | IC50 (BaF3): 4 µM

CN(C)C(=S)C#CC(C)(C)N1CCOCC1
IC50 (DU-145 [1]): 100 µM

CSC(=O)C#CC(C)(C)N(C)C
IC50 [4]: 3 µM | Activity (DU-145 [5]): Active | Activity [6]: 0.9 | inhibition at 72 h, 10 µM [7]: 60% | IC50 [8]: 3 µM | IC50 (DU-145 [1]): 7.2 µM | Activity (DU-145 [9]): 2.5 | IC50 (RH7777): 10 µM | IC50 [10]: 10 µM | Activity (DU-145 [11]): Active | inhibition [12]: 100% | Activity [13]: 2.8 | inhibition at 5 µM (DU-145 [14]): 34% | inhibition at 72 h, 5 µM [15]: 23% | inhibition [16]: 40% | inhibition [17]: 15% | IC50 (MRC5): 8 µM | Activity (DU-145 [18]): 2.7 | inhibition [19]: 62% | inhibition at 72 h, 2 µM [20]: 6% | inhibition at 10 µM (DU-145 [21]): 78% | inhibition at 2 µM (DU-145 [22]): 6% | Activity (DU-145 [23]): Active | inhibition [24]: 40% | inhibition [25]: 78% | IC50 [2]: 9.7 µM | Activity (DU-145 [26]): Active
